Data as given in ChEMBL document CHEMBL1123178, “Preparation and evaluation of radioiodinated (iodophenyl)cholines and their morpholinium and piperidinium analogues as myocardial perfusion imaging agents” (J Med Chem, 1986).

Tests used:
[1] = Distribution in the lung after 15 min of intravenous administration; format: ADME, tissue-based; conditions: 0.25 h
Procedure, shortened: (§1)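 Swiss white mice (20-25 g) anesthetized with sodium pentobarbital (80 mg/kg ip), then given 0.1-0.2 mL (74 kBq) of radioiodinated compound or 201Tl+ by tail-vein injection. Four mice per time point were killed by cardiac puncture/exsanguination at 5, 15, 30 and 60 min (some also at 90 and 120 min). Organs were excised, washed, blotted and weighed, blood was sampled, and radioactivity was counted against injection standards. Values are percent injected dose/g.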

[2] = Distribution in the lung after 30 min of intravenous administration; format: ADME, tissue-based; conditions: 0.5 h; procedure, shortened: as §1
[3] = Distribution in the lung after 5 min of intravenous administration; format: ADME, tissue-based; procedure, shortened: as §1
[4] = Distribution in the lung after 60 min of intravenous administration; format: ADME, tissue-based; conditions: 1 h; procedure, shortened: as §1
[5] = Distribution in the lung after 90 min of intravenous administration; format: ADME, tissue-based; conditions: 1.5 h; procedure, shortened: as §1
[6] = Distribution in the muscle after 120 min of intravenous administration; format: ADME, tissue-based, Muscle tissue; conditions: 2 h; procedure, shortened: as §1
[7] = Distribution in the muscle after 15 min of intravenous administration; format: ADME, tissue-based, Muscle tissue; conditions: 0.25 h; procedure, shortened: as §1
[8] = Distribution in the muscle after 5 min of intravenous administration; format: ADME, tissue-based, Muscle tissue; procedure, shortened: as §1
[9] = Distribution in the muscle after 60 min of intravenous administration; format: ADME, tissue-based, Muscle tissue; conditions: 1 h; procedure, shortened: as §1
[10] = Distribution in the muscle after 90 min of intravenous administration; format: ADME, tissue-based, Muscle tissue; conditions: 1.5 h; procedure, shortened: as §1
[11] = Distribution in the spleen after 120 min of intravenous administration; format: ADME, tissue-based; conditions: 2 h; procedure, shortened: as §1
[12] = Distribution in the spleen after 15 min of intravenous administration; format: ADME, tissue-based; conditions: 0.25 h; procedure, shortened: as §1
[13] = Distribution in the spleen after 30 min of intravenous administration; format: ADME, tissue-based; conditions: 0.5 h; procedure, shortened: as §1
[14] = Distribution in the spleen after 5 min of intravenous administration; format: ADME, tissue-based; procedure, shortened: as §1
[15] = Distribution in the spleen after 60 min of intravenous administration; format: ADME, tissue-based; conditions: 1 h; procedure, shortened: as §1
[16] = Distribution in the spleen after 90 min of intravenous administration; format: ADME, tissue-based; conditions: 1.5 h; procedure, shortened: as §1
[17] = Distribution in the blood after 120 min of intravenous administration; format: ADME, tissue-based; conditions: 2 h; procedure, shortened: as §1
[18] = Distribution in the blood after 15 min of intravenous administration; format: ADME, tissue-based; conditions: 0.25 h; procedure, shortened: as §1
[19] = Distribution in the blood after 30 min of intravenous administration; format: ADME, tissue-based; conditions: 0.5 h; procedure, shortened: as §1
[20] = Distribution in the blood after 5 min of intravenous administration; format: ADME, tissue-based; procedure, shortened: as §1
[21] = Distribution in the blood after 60 min of intravenous administration; format: ADME, tissue-based; conditions: 1 h; procedure, shortened: as §1
[22] = Distribution in the blood after 90 min of intravenous administration; format: ADME, tissue-based; conditions: 1.5 h; procedure, shortened: as §1
[23] = Distribution in the bone after 120 min of intravenous administration; format: ADME, tissue-based, Bone element; conditions: 2 h; procedure, shortened: as §1
[24] = Distribution in the bone after 30 min of intravenous administration; format: ADME, tissue-based, Bone element; conditions: 0.5 h; procedure, shortened: as §1
[25] = Distribution in the bone after 5 min of intravenous administration; format: ADME, tissue-based, Bone element; procedure, shortened: as §1
[26] = Distribution in the bone after 60 min of intravenous administration; format: ADME, tissue-based, Bone element; conditions: 1 h; procedure, shortened: as §1
[27] = Distribution in the bone after 90 min of intravenous administration; format: ADME, tissue-based, Bone element; conditions: 1.5 h; procedure, shortened: as §1
[28] = Distribution in the heart after 120 min of intravenous administration; format: ADME, tissue-based; conditions: 2 h; procedure, shortened: as §1
[29] = Distribution in the heart after 15 min of intravenous administration; format: ADME, tissue-based; conditions: 0.25 h; procedure, shortened: as §1
[30] = Distribution in the heart after 30 min of intravenous administration; format: ADME, tissue-based; conditions: 0.5 h; procedure, shortened: as §1
[31] = Distribution in the heart after 5 min of intravenous administration; format: ADME, tissue-based; procedure, shortened: as §1
[32] = Distribution in the heart after 60 min of intravenous administration; format: ADME, tissue-based; conditions: 1 h; procedure, shortened: as §1
[33] = Distribution in the heart after 90 min of intravenous administration; format: ADME, tissue-based; conditions: 1.5 h; procedure, shortened: as §1
[34] = Distribution in the kidneys after 120 min of intravenous administration; format: ADME, tissue-based, Kidney; conditions: 2 h; procedure, shortened: as §1
[35] = Distribution in the kidneys after 15 min of intravenous administration; format: ADME, tissue-based, Kidney; conditions: 0.25 h; procedure, shortened: as §1
[36] = Distribution in the kidneys after 30 min of intravenous administration; format: ADME, tissue-based, Kidney; conditions: 0.5 h; procedure, shortened: as §1
[37] = Distribution in the kidneys after 5 min of intravenous administration; format: ADME, tissue-based, Kidney; procedure, shortened: as §1
[38] = Distribution in the kidneys after 60 min of intravenous administration; format: ADME, tissue-based, Kidney; conditions: 1 h; procedure, shortened: as §1
[39] = Distribution in the liver after 120 min of intravenous administration; format: ADME, tissue-based; conditions: 2 h; procedure, shortened: as §1
[40] = Distribution in the liver after 15 min of intravenous administration; format: ADME, tissue-based; conditions: 0.25 h; procedure, shortened: as §1
[41] = Distribution in the liver after 30 min of intravenous administration; format: ADME, tissue-based; conditions: 0.5 h; procedure, shortened: as §1
[42] = Distribution in the liver after 5 min of intravenous administration; format: ADME, tissue-based; procedure, shortened: as §1
[43] = Distribution in the liver after 60 min of intravenous administration; format: ADME, tissue-based; conditions: 1 h; procedure, shortened: as §1
[44] = Distribution in the liver after 90 min of intravenous administration; format: ADME, tissue-based; conditions: 1.5 h; procedure, shortened: as §1
[45] = Distribution in the lung after 120 min of intravenous administration; format: ADME, tissue-based; conditions: 2 h; procedure, shortened: as §1
Mus musculus = assay: Distribution in the muscle after 30 min of intravenous administration; format: ADME, organism-based, Muscle tissue; conditions: in vivo, 0.5 h; procedure, shortened: as §1
[46] = Distribution in the bone after 15 min of intravenous administration; format: ADME, tissue-based, Bone element; conditions: 0.25 h; procedure, shortened: as §1
[47] = Distribution in the kidneys after 90 min of intravenous administration; format: ADME, tissue-based, Kidney; conditions: 1.5 h; procedure, shortened: as §1

Distribution [1]: 5.5%
Distribution [2]: 4.6%
Distribution [3]: 7.3%
Distribution [4]: 3.4%
Distribution [5]: 2.7%
Distribution [6]: 1.1%
Distribution [7]: 1%
Distribution [8]: 0.9%
Distribution [9]: 1%
Distribution [10]: 1%
Distribution [11]: 2.1%
Distribution [12]: 3.6%
Distribution [13]: 3.4%
Distribution [14]: 5%
Distribution [15]: 2.6%
Distribution [16]: 2.1%
Distribution [17]: 1.4%
Distribution [18]: 2.4%
Distribution [19]: 1.9%
Distribution [20]: 1.9%
Distribution [21]: 1.5%
Distribution [22]: 1.2%
Distribution [23]: 1.3%
Distribution [24]: 2%
Distribution [25]: 1.6%
Distribution [26]: 1.5%
Distribution [27]: 1.3%
Distribution [28]: 17.7%
Distribution [29]: 21.6%
Distribution [30]: 23.1%
Distribution [31]: 20%
Distribution [32]: 19.5%
Distribution [33]: 18.1%
Distribution [34]: 6%
Distribution [35]: 24%
Distribution [36]: 14.1%
Distribution [37]: 40.1%
Distribution [38]: 7.4%
Distribution [39]: 2%
Distribution [40]: 4.9%
Distribution [41]: 4.1%
Distribution [42]: 12.5%
Distribution [43]: 2.4%
Distribution [44]: 2.3%
Distribution [45]: 2.6%
Distribution (Mus musculus): 1.1%
Distribution [46]: 2%
Distribution [47]: 5.3%
SMILES: C[N+]1(CCOc2cccc(I)c2)CCCCC1
